Data: ChEMBL document CHEMBL1123801, “Synthesis and antifungal activity of new 1-vinylimidazoles” (1987)
In brackets after ≈: the same amount, converted by molar mass.

These compounds were tested on Trichophyton benhamiae (assay: Minimum inhibitory concentration against Trichophyton asteroides). Details: not given.
Format: functional
Outline: (§1)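 Broth microdilution in Sabouraud's glucose broth. Final inocula 1×10^5 cells/mL for the yeast (C. albicans) and 1×10^5 conidia/mL for the mold (A. fumigatus) and the dermatophyte (T. asteroides). MIC read as the fungistatic end point. Lowest value of duplicated experiments.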

MIC	SMILES
0.1 µg/mL (≈ 0.278 µM)	C=C(c1ccccc1OCCc1ccc(Cl)cc1Cl)n1ccnc1
0.2 µg/mL (≈ 0.723 µM)	C=C(c1cc(Cl)ccc1OCCCC)n1ccnc1
0.8 µg/mL (≈ 2.27 µM)	C=C(c1cc(Cl)ccc1OC(CCC)c1ccccc1)n1ccnc1 (stereo unspecified)
0.2 µg/mL (≈ 0.78 µM)	CCCOc1ccccc1C(=C(C)C)n1ccnc1
0.1 µg/mL (≈ 0.29 µM)	C=C(c1ccccc1OCc1ccc(Cl)cc1Cl)n1ccnc1
12.5 µg/mL (≈ 43.8 µM)	CCCOc1ccccc1/C(=C\CN(C)C)n1ccnc1
0.1 µg/mL (≈ 0.278 µM)	C=C(c1cc(Cl)ccc1OC(C)c1ccc(Cl)cc1)n1ccnc1 (stereo unspecified)
0.2 µg/mL (≈ 0.616 µM)	CC=C(c1cc(Cl)ccc1OCc1ccccc1)n1ccnc1
0.4 µg/mL (≈ 1.07 µM)	CCC=C(c1cc(Cl)ccc1OCc1ccc(Cl)cc1)n1ccnc1
0.1 µg/mL (≈ 0.271 µM)	C=C(c1cc(Cl)ccc1OCc1ccc(C(=O)OC)cc1)n1ccnc1
0.1 µg/mL (≈ 0.326 µM)	C=C(c1ccccc1OCCOc1ccccc1)n1ccnc1
0.1 µg/mL (≈ 0.27 µM)	C=C(c1ccccc1OCCCSc1ccc(Cl)cc1)n1ccnc1
1.6 µg/mL (≈ 4.72 µM)	CCC=C(c1cc(Cl)ccc1OCc1ccccc1)n1ccnc1
0.1 µg/mL (≈ 0.29 µM)	C=C(c1ccccc1OCc1ccc(Cl)c(Cl)c1)n1ccnc1
0.1 µg/mL (≈ 0.308 µM)	C=C(c1cc(Cl)ccc1OC(C)c1ccccc1)n1ccnc1 (stereo unspecified)
0.1 µg/mL (≈ 0.282 µM)	C=C(c1ccccc1OCCCOc1ccc(Cl)cc1)n1ccnc1
0.1 µg/mL (≈ 0.295 µM)	C=C(c1cc(Cl)ccc1OC(CC)c1ccccc1)n1ccnc1 (stereo unspecified)
0.8 µg/mL (≈ 2.46 µM)	C=C(c1cc(Cl)ccc1OCc1ccc(C)cc1)n1ccnc1
0.1 µg/mL (≈ 0.381 µM)	C=C(c1cc(Cl)ccc1OCCC)n1ccnc1

Continued, compound first:

SMILES	MIC
C=C(c1cc(Cl)cc(Cl)c1OCc1ccsc1Cl)n1ccnc1	3.1 µg/mL (≈ 8.04 µM)
C=C(c1c(Cl)ccc(Cl)c1OCc1ccc(Cl)cc1)n1ccnc1	12.5 µg/mL (≈ 32.9 µM)
CC(C)=C(c1ccccc1OCc1ccccc1)n1ccnc1	1.6 µg/mL (≈ 5.26 µM)
C=C(c1cccc(OCc2ccc(Cl)cc2)c1)n1ccnc1	1.6 µg/mL (≈ 5.15 µM)
CC(C)=C(c1ccccc1OCCCc1ccccc1)n1ccnc1	0.2 µg/mL (≈ 0.602 µM)
CC(C)=C(c1ccccc1OCCCOc1ccc(Cl)cc1)n1ccnc1	1.6 µg/mL (≈ 4.18 µM)
CN(C)C/C=C(\c1ccccc1OCc1ccc(Cl)cc1)n1ccnc1	1.6 µg/mL (≈ 4.35 µM)
CC(C)COc1ccc(Cl)cc1/C(=C\CN(C)C)n1cncn1	12.5 µg/mL (≈ 37.3 µM)
CC(C)=C(c1cc(Cl)ccc1OCc1ccc(C)cc1)n1ccnc1	1.6 µg/mL (≈ 4.53 µM)
C=C(c1ccccc1NCc1ccc(Cl)cc1)n1ccnc1	> 100 µg/mL
C=C(c1ccccc1OC(CC)c1ccccc1)n1ccnc1 (stereo unspecified)	0.1 µg/mL (≈ 0.329 µM)
C=C(c1ccccc1OCc1ccc(OC)cc1)n1ccnc1	0.1 µg/mL (≈ 0.326 µM)
C=C(c1cc(Cl)cc(Cl)c1OCc1ccc(Cl)cc1)n1ccnc1	6.2 µg/mL (≈ 16.3 µM)
CC(C)=C(c1cc(Cl)ccc1OCCCOc1ccc(Cl)cc1)n1ccnc1	3.1 µg/mL (≈ 7.43 µM)
C=C(c1cc(Cl)cc(Cl)c1OCc1ccccc1)n1ccnc1	3.1 µg/mL (≈ 8.98 µM)
C=C(c1ccccc1OC(C)c1ccc(OC)cc1)n1ccnc1 (stereo unspecified)	0.4 µg/mL (≈ 1.25 µM)
CC=C(c1ccccc1OCc1cccc(Cl)c1)n1ccnc1	3.1 µg/mL (≈ 9.54 µM)
C=C(c1ccccc1OC(CCC)c1ccccc1)n1ccnc1 (stereo unspecified)	0.4 µg/mL (≈ 1.26 µM)

What follows are compounds tested on Candida albicans (assay: Inhibition of pseudomycelium formation of Candida albicans.). Details: read-out: MEC.
Format: functional
Outline: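 C. albicans KE-2 (clinical isolate), final inoculum 1×10^6 yeast cells/mL in EMEM with 20% calf serum. Compounds serially diluted by the microtiter dilution system used for MICs. After incubation, wells Giemsa-stained (5% in phosphate buffer) and examined microscopically. MEC (μg/mL) = lowest concentration preventing typical pseudomycelium formation. Lowest value of duplicated experiments.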

SMILES	minimal effective concentration
C=C(c1cccc(OCc2ccc(Cl)cc2)c1)n1ccnc1	5 µg/mL
CN(C)C/C=C(\c1ccccc1OCc1ccc(Cl)cc1)n1ccnc1	1.25 µg/mL
CCCOc1ccccc1C(=C(C)C)n1ccnc1	0.31 µg/mL
CC(C)COc1ccc(Cl)cc1/C(=C\CN(C)C)n1cncn1	0.31 µg/mL
CCCOc1ccccc1/C(=C\CN(C)C)n1ccnc1	0.31 µg/mL

Each compound was assayed on Candida albicans (assay: Minimum inhibitory concentration (MIC) against Candida albicans). Details: not given.
Format: functional
Outline: as §1

MIC	SMILES
25 µg/mL (≈ 69.6 µM)	C=C(c1ccccc1OCCc1ccc(Cl)cc1Cl)n1ccnc1
25 µg/mL (≈ 90.3 µM)	C=C(c1cc(Cl)ccc1OCCCC)n1ccnc1
> 100 µg/mL	C=C(c1cc(Cl)ccc1OC(CCC)c1ccccc1)n1ccnc1 (stereo unspecified)
12.5 µg/mL (≈ 48.8 µM)	CCCOc1ccccc1C(=C(C)C)n1ccnc1
50 µg/mL (≈ 145 µM)	C=C(c1ccccc1OCc1ccc(Cl)cc1Cl)n1ccnc1
> 100 µg/mL	CCCOc1ccccc1/C(=C\CN(C)C)n1ccnc1
12.5 µg/mL (≈ 34.8 µM)	C=C(c1cc(Cl)ccc1OC(C)c1ccc(Cl)cc1)n1ccnc1 (stereo unspecified)
6.2 µg/mL (≈ 19.1 µM)	CC=C(c1cc(Cl)ccc1OCc1ccccc1)n1ccnc1
6.2 µg/mL (≈ 16.6 µM)	CCC=C(c1cc(Cl)ccc1OCc1ccc(Cl)cc1)n1ccnc1
25 µg/mL (≈ 67.8 µM)	C=C(c1cc(Cl)ccc1OCc1ccc(C(=O)OC)cc1)n1ccnc1
50 µg/mL (≈ 163 µM)	C=C(c1ccccc1OCCOc1ccccc1)n1ccnc1
25 µg/mL (≈ 67.4 µM)	C=C(c1ccccc1OCCCSc1ccc(Cl)cc1)n1ccnc1
6.2 µg/mL (≈ 18.3 µM)	CCC=C(c1cc(Cl)ccc1OCc1ccccc1)n1ccnc1
25 µg/mL (≈ 72.4 µM)	C=C(c1ccccc1OCc1ccc(Cl)c(Cl)c1)n1ccnc1
25 µg/mL (≈ 77 µM)	C=C(c1cc(Cl)ccc1OC(C)c1ccccc1)n1ccnc1 (stereo unspecified)
12.5 µg/mL (≈ 35.2 µM)	C=C(c1ccccc1OCCCOc1ccc(Cl)cc1)n1ccnc1
> 100 µg/mL	C=C(c1cc(Cl)ccc1OC(CC)c1ccccc1)n1ccnc1 (stereo unspecified)
25 µg/mL (≈ 77 µM)	C=C(c1cc(Cl)ccc1OCc1ccc(C)cc1)n1ccnc1
25 µg/mL (≈ 95.2 µM)	C=C(c1cc(Cl)ccc1OCCC)n1ccnc1

The next lines start with the compound.

SMILES	MIC
C=C(c1cc(Cl)cc(Cl)c1OCc1ccsc1Cl)n1ccnc1	> 100 µg/mL
C=C(c1c(Cl)ccc(Cl)c1OCc1ccc(Cl)cc1)n1ccnc1	> 100 µg/mL
CC(C)=C(c1ccccc1OCc1ccccc1)n1ccnc1	25 µg/mL (≈ 82.1 µM)
C=C(c1cccc(OCc2ccc(Cl)cc2)c1)n1ccnc1	50 µg/mL (≈ 161 µM)
CC(C)=C(c1ccccc1OCCCc1ccccc1)n1ccnc1	25 µg/mL (≈ 75.2 µM)
CC(C)=C(c1ccccc1OCCCOc1ccc(Cl)cc1)n1ccnc1	12.5 µg/mL (≈ 32.6 µM)
CN(C)C/C=C(\c1ccccc1OCc1ccc(Cl)cc1)n1ccnc1	> 100 µg/mL
CC(C)COc1ccc(Cl)cc1/C(=C\CN(C)C)n1cncn1	> 100 µg/mL
CC(C)=C(c1cc(Cl)ccc1OCc1ccc(C)cc1)n1ccnc1	25 µg/mL (≈ 70.8 µM)
C=C(c1ccccc1NCc1ccc(Cl)cc1)n1ccnc1	> 100 µg/mL
C=C(c1ccccc1OC(CC)c1ccccc1)n1ccnc1 (stereo unspecified)	6.2 µg/mL (≈ 20.4 µM)
C=C(c1ccccc1OCc1ccc(OC)cc1)n1ccnc1	25 µg/mL (≈ 81.6 µM)
C=C(c1cc(Cl)cc(Cl)c1OCc1ccc(Cl)cc1)n1ccnc1	> 100 µg/mL
CC(C)=C(c1cc(Cl)ccc1OCCCOc1ccc(Cl)cc1)n1ccnc1	> 100 µg/mL
C=C(c1cc(Cl)cc(Cl)c1OCc1ccccc1)n1ccnc1	> 100 µg/mL
C=C(c1ccccc1OC(C)c1ccc(OC)cc1)n1ccnc1 (stereo unspecified)	12.5 µg/mL (≈ 39 µM)
CC=C(c1ccccc1OCc1cccc(Cl)c1)n1ccnc1	6.2 µg/mL (≈ 19.1 µM)
C=C(c1ccccc1OC(CCC)c1ccccc1)n1ccnc1 (stereo unspecified)	12.5 µg/mL (≈ 39.3 µM)

The compounds below were run on Aspergillus fumigatus (assay: Minimum inhibitory concentration (MIC) against Aspergillus fumigatus). Details: not given.
Format: functional
Outline: as §1

MIC	SMILES
0.4 µg/mL (≈ 1.11 µM)	C=C(c1ccccc1OCCc1ccc(Cl)cc1Cl)n1ccnc1
0.4 µg/mL (≈ 1.45 µM)	C=C(c1cc(Cl)ccc1OCCCC)n1ccnc1
> 100 µg/mL	C=C(c1cc(Cl)ccc1OC(CCC)c1ccccc1)n1ccnc1 (stereo unspecified)
0.8 µg/mL (≈ 3.12 µM)	CCCOc1ccccc1C(=C(C)C)n1ccnc1
1.6 µg/mL (≈ 4.63 µM)	C=C(c1ccccc1OCc1ccc(Cl)cc1Cl)n1ccnc1
> 100 µg/mL	CCCOc1ccccc1/C(=C\CN(C)C)n1ccnc1
12.5 µg/mL (≈ 34.8 µM)	C=C(c1cc(Cl)ccc1OC(C)c1ccc(Cl)cc1)n1ccnc1 (stereo unspecified)
3.1 µg/mL (≈ 9.54 µM)	CC=C(c1cc(Cl)ccc1OCc1ccccc1)n1ccnc1
0.8 µg/mL (≈ 2.14 µM)	CCC=C(c1cc(Cl)ccc1OCc1ccc(Cl)cc1)n1ccnc1
6.2 µg/mL (≈ 16.8 µM)	C=C(c1cc(Cl)ccc1OCc1ccc(C(=O)OC)cc1)n1ccnc1
12.5 µg/mL (≈ 40.8 µM)	C=C(c1ccccc1OCCOc1ccccc1)n1ccnc1
3.1 µg/mL (≈ 8.36 µM)	C=C(c1ccccc1OCCCSc1ccc(Cl)cc1)n1ccnc1
1.6 µg/mL (≈ 4.72 µM)	CCC=C(c1cc(Cl)ccc1OCc1ccccc1)n1ccnc1
3.1 µg/mL (≈ 8.98 µM)	C=C(c1ccccc1OCc1ccc(Cl)c(Cl)c1)n1ccnc1
6.3 µg/mL (≈ 19.4 µM)	C=C(c1cc(Cl)ccc1OC(C)c1ccccc1)n1ccnc1 (stereo unspecified)
12.5 µg/mL (≈ 35.2 µM)	C=C(c1ccccc1OCCCOc1ccc(Cl)cc1)n1ccnc1
12.5 µg/mL (≈ 36.9 µM)	C=C(c1cc(Cl)ccc1OC(CC)c1ccccc1)n1ccnc1 (stereo unspecified)
1.6 µg/mL (≈ 4.93 µM)	C=C(c1cc(Cl)ccc1OCc1ccc(C)cc1)n1ccnc1
0.8 µg/mL (≈ 3.04 µM)	C=C(c1cc(Cl)ccc1OCCC)n1ccnc1

Further lines, the compound ahead of its results:

SMILES	MIC
C=C(c1cc(Cl)cc(Cl)c1OCc1ccsc1Cl)n1ccnc1	50 µg/mL (≈ 130 µM)
C=C(c1c(Cl)ccc(Cl)c1OCc1ccc(Cl)cc1)n1ccnc1	> 100 µg/mL
CC(C)=C(c1ccccc1OCc1ccccc1)n1ccnc1	12.5 µg/mL (≈ 41.1 µM)
C=C(c1cccc(OCc2ccc(Cl)cc2)c1)n1ccnc1	12.5 µg/mL (≈ 40.2 µM)
CC(C)=C(c1ccccc1OCCCc1ccccc1)n1ccnc1	1.6 µg/mL (≈ 4.81 µM)
CC(C)=C(c1ccccc1OCCCOc1ccc(Cl)cc1)n1ccnc1	6.2 µg/mL (≈ 16.2 µM)
CN(C)C/C=C(\c1ccccc1OCc1ccc(Cl)cc1)n1ccnc1	> 100 µg/mL
CC(C)COc1ccc(Cl)cc1/C(=C\CN(C)C)n1cncn1	> 100 µg/mL
CC(C)=C(c1cc(Cl)ccc1OCc1ccc(C)cc1)n1ccnc1	12.5 µg/mL (≈ 35.4 µM)
C=C(c1ccccc1NCc1ccc(Cl)cc1)n1ccnc1	> 100 µg/mL
C=C(c1ccccc1OC(CC)c1ccccc1)n1ccnc1 (stereo unspecified)	3.1 µg/mL (≈ 10.2 µM)
C=C(c1ccccc1OCc1ccc(OC)cc1)n1ccnc1	6.2 µg/mL (≈ 20.2 µM)
C=C(c1cc(Cl)cc(Cl)c1OCc1ccc(Cl)cc1)n1ccnc1	> 100 µg/mL
CC(C)=C(c1cc(Cl)ccc1OCCCOc1ccc(Cl)cc1)n1ccnc1	> 100 µg/mL
C=C(c1cc(Cl)cc(Cl)c1OCc1ccccc1)n1ccnc1	> 100 µg/mL
C=C(c1ccccc1OC(C)c1ccc(OC)cc1)n1ccnc1 (stereo unspecified)	12.5 µg/mL (≈ 39 µM)
CC=C(c1ccccc1OCc1cccc(Cl)c1)n1ccnc1	1.6 µg/mL (≈ 4.93 µM)
C=C(c1ccccc1OC(CCC)c1ccccc1)n1ccnc1 (stereo unspecified)	12.5 µg/mL (≈ 39.3 µM)
